Assay results published in ChEMBL document CHEMBL1121394, “Oxytocin and lysine-vasopressin with N5,N5-dialkylglutamine in the 4 position: effect of introducing sterically hindered groups into the hydrophilic cluster of neurohypophyseal hormones” (1980).

What was measured:
Gallus gallus = species: Gallus gallus; experiment: Compound was tested in vitro for avain vasopressor activity; type: functional; conditions: in the assay text read “vasodepressor” for “vasopressor”
Procedure, shortened: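 Vasodepressor assay in conscious White Leghorn roosters (Coon method, modified). Where activity was measurable, Schild four-point design with at least ten determinations on three animals.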

Rattus norvegicus [1] = species: Rattus norvegicus; experiment: Compound was tested in vitro for antidiuretic activity in rat; type: functional, Urine; conditions: in the assay text read “in vivo” for “in vitro”
Procedure, shortened: (§1)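 Anesthetized male Sprague-Dawley rats. Where activity was measurable, Schild four-point design with at least ten determinations on three animals.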

Rattus norvegicus [2] = species: Rattus norvegicus; experiment: Compound was tested in vitro for uterotonic activity in rat; type: functional
Procedure, shortened: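 Isolated uterine horns from virgin rats in natural estrus (Holton method as modified by Munsick), Mg2+-free van Dyke-Hastings solution as bath. Where activity was measurable, Schild four-point design with at least ten determinations on three animals.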

Rattus norvegicus [3] = species: Rattus norvegicus; experiment: Compound was tested for percent maximum uterotonic response; type: functional
Procedure, shortened: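 Isolated uterine horns from virgin rats in natural estrus, bathed in Mg2+-free van Dyke-Hastings solution. Dose-response by individual injection, doses raised geometrically in 0.5 log10 steps until a maximal response was reached.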

Rattus norvegicus [4] = species: Rattus norvegicus; experiment: Compound was tested in vitro for pressor activity on rat; type: functional; conditions: in the assay text read “in vivo” for “in vitro”; procedure, shortened: as §1

Q: How did the Activity (Gallus gallus) turn out when `CC[C@H](C)[C@@H]1NC(=O)[C@H](Cc2ccc(O)cc2)NC(=O)[C@@H](N)CSSC[C@@H](C(=O)N2CCC[C@H]2C(=O)N[C@@H](CC(C)C)C(=O)NCC(N)=O)NC(=O)[C@H](CC(N)=O)NC(=O)[C@H](CCC(N)=O)NC1=O` [OXYTOCIN] was run?
A: 507 mg

Q: What about the Activity (Rattus norvegicus [1]) of the same compound?
A: 3.1 mg

Q: What about the Activity (Rattus norvegicus [2]) of the same compound?
A: 546 mg

Q: And the Max uterotonic response (Rattus norvegicus [3])?
A: 100%

Q: What about the Activity (Rattus norvegicus [4]) of the same compound?
A: 2.7 mg
